# Data from ChEMBL document CHEMBL1795243, “New microtubule polymerization inhibitors comprising a nitrooxymethylphenyl group” (Bioorg Med Chem, 2011).
# Activity calls are given as the source filed them. The calls are words filed in the database; no cut-off is given here.
# Key:
# MDA-MB-231 = test: Antiproliferative activity against human MDA-MB-231 cells after 72 hrs by cell counting kit analysis; type: functional, cell-based; settings: MDA-MB-231, 72 h
# Summary of the method: (§1)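 Cells grown with compound for 72 h, then growth quantified by WST-1 Cell Counting Kit. Final concentrations 1, 10, 25, 50, 100 and 200 μM. All media had 10% FBS, 37 °C, 5% CO2. Read-out IC50.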
# SK-BR-3 = test: Antiproliferative activity against human SK-BR-3 cells after 72 hrs by cell counting kit analysis; type: functional, cell-based; settings: SK-BR-3, 72 h; summary of the method: as §1
# SW-620 = test: Antiproliferative activity against human SW620 cells after 72 hrs by cell counting kit analysis; type: functional, cell-based; settings: SW-620, 72 h; summary of the method: as §1
# SW480 = test: Antiproliferative activity against human SW480 cells after 72 hrs by cell counting kit analysis; type: functional, cell-based; settings: SW480, 72 h; summary of the method: as §1
# MCF7 = test: Antiproliferative activity against human MCF7 cells after 72 hrs by cell counting kit analysis; type: functional, cell-based; settings: MCF7, 72 h; summary of the method: as §1
# HCT-116 [1] = test: Antiproliferative activity against human HCT116 cells after 72 hrs by cell counting kit analysis; type: functional, cell-based; settings: HCT-116, 72 h; summary of the method: as §1
# HCT-116 [2] = test: Induction of apoptosis in human HCT116 cells at 150 nM after 48 hrs using FITC-TUNEL staining by flow cytometry (reference value: 7.3 %); type: functional
# Summary of the method: (§2)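 HCT116 at 1.0×10^6 per 60 mm dish, treated 24 or 48 h (0.4% DMSO control). Floating plus adherent cells assayed with DeadEnd Fluorometric TUNEL System, and FITC-TUNEL-positive percentage read by flow cytometry. Five independent experiments.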
# HCT-116 [3] = test: Cell cycle arrest in human HCT116 cells assessed as accumulation at S phase at 150 nM after 24 hrs by FACS analysis (reference value: 8.5 %); type: functional
# HCT-116 [4] = test: Cell cycle arrest in human HCT116 cells assessed as accumulation at sub-G1 phase at 150 nM after 24 hrs by FACS analysis (reference value: 6.2 %); type: functional
# HCT-116 [5] = test: Cell cycle arrest in human HCT116 cells assessed as accumulation at G0/G1 phase at 150 nM after 24 hrs by FACS analysis (reference value: 76.5 %); type: functional
# HCT-116 [6] = test: Induction of apoptosis in human HCT116 cells at 150 nM after 24 hrs using FITC-TUNEL staining by flow cytometry; type: functional; summary of the method: as §2
# HCT-116 [7] = test: Cell cycle arrest in human HCT116 cells assessed as increase of phosphorylated histone H3 at Ser10 level at 150 nM after 24 hrs using propidium iodide staining by flow cytometry (reference value: 1.4 %); type: functional
# HCT-116 [8] = test: Cell cycle arrest in human HCT116 cells assessed as increase of phosphorylated histone H3 at Ser10 level at 150 nM after 24 hrs by Western blotting; type: functional, cell-based
# Summary of the method: (§3)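 HCT116 (1.0×10^6/dish) serum-starved 24 h, then treated 24 h in serum-free medium (0.4% DMSO control). Lysed 1 h at 0 °C in modified lysis buffer (pH 8.0, 1% NP-40). 7.5 µg protein run on SDS-PAGE and PVDF blot, probed for phospho-histone H3 Ser10 and total H3, ECL detection. Five independent experiments.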
# Tubulin (Homo sapiens) [9] = biological target: T1, Tubulin (Homo sapiens) (UniProt P68371+Q9H4B7+P0DPH7+P68366+Q13509+Q71U36+P04350+Q3ZCM7+P07437+P68363+Q9BQE3+Q6PEY2+Q13885+Q9BVA1+Q9BUF5); test: Inhibition of alpha-tubulin polymerization in human HT1080 cells assessed as disruption of microtubule structures at 100 nM after 4 hrs using Hoechst staining by fluorescence microscopic analysis; type: cell-based; settings: HT-1080
# HCT-116 [10] = test: Cell cycle arrest in human HCT116 cells assessed as accumulation at G2/M phase at 150 nM after 24 hrs by FACS analysis (reference value: 10.9 %); type: functional
# HCT-116 [11] = test: Cell cycle arrest in human HCT116 cells assessed as increase of phosphorylated histone H3 at Ser10 level at 20 to 40 uM after 24 hrs by Western blotting; type: functional, cell-based; summary of the method: as §3
# HCT-116 [12] = test: Cell cycle arrest in human HCT116 cells assessed as accumulation at sub-G1 phase at 40 uM after 24 hrs by FACS analysis (reference value: 6.2 %); type: functional
# HCT-116 [13] = test: Cell cycle arrest in human HCT116 cells assessed as increase of phosphorylated histone H3 at Ser10 level at 40 uM after 24 hrs using propidium iodide staining by flow cytometry (reference value: 1.4 %); type: functional
# HCT-116 [14] = test: Induction of apoptosis in human HCT116 cells at 40 uM after 24 hrs using FITC-TUNEL staining by flow cytometry; type: functional; summary of the method: as §2
# HCT-116 [15] = test: Cell cycle arrest in human HCT116 cells assessed as accumulation at G2/M phase at 40 uM after 24 hrs by FACS analysis (reference value: 10.9 %); type: functional
# HCT-116 [16] = test: Induction of apoptosis in human HCT116 cells at 40 uM after 48 hrs using FITC-TUNEL staining by flow cytometry (reference value: 7.3 %); type: functional; summary of the method: as §2
# HCT-116 [17] = test: Cell cycle arrest in human HCT116 cells assessed as accumulation at S phase at 40 uM after 24 hrs by FACS analysis (reference value: 8.5 %); type: functional
# HCT-116 [18] = test: Cell cycle arrest in human HCT116 cells assessed as accumulation at G0/G1 phase at 40 uM after 24 hrs by FACS analysis (reference value: 76.5 %); type: functional
# Mus musculus = test: Toxicity in human HCT116 cells xenografted nude mouse assessed change in body weight at 50 to 80 mg/kg, ip administered at days 0, 2, 4, 7, 9, 11, 14 and 16 measured on day 21; type: organism-based, HCT-116; design: dose 50-80 mg/kg, route intraperitoneal; settings: in vivo
# HCT-116 [19] = test: Antitumor activity against human HCT116 cells xenografted in nude mouse assessed as inhibition of tumor growth at 80 mg/kg, ip administered at days 0, 2, 4, 7, 9, 11, 14 and 16 measured on day 21 relative to control; type: functional; settings: route intraperitoneal
# HCT-116 [20] = test: Cell cycle arrest in human HCT116 cells assessed as accumulation at G0/G1 phase at 20 uM after 24 hrs by FACS analysis (reference value: 76.5 %); type: functional
# Tubulin (Homo sapiens) [21] = biological target: T1, Tubulin (Homo sapiens); test: Inhibition of alpha-tubulin polymerization in human HT1080 cells assessed as disruption of microtubule structures at 10 uM after 4 hrs using Hoechst staining by fluorescence microscopic analysis; type: cell-based; settings: HT-1080
# HCT-116 [22] = test: Cell cycle arrest in human HCT116 cells assessed as accumulation at sub-G1 phase at 20 uM after 24 hrs by FACS analysis (reference value: 6.2 %); type: functional
# HCT-116 [23] = test: Cell cycle arrest in human HCT116 cells assessed as accumulation at G2/M phase at 20 uM after 24 hrs by FACS analysis (reference value: 10.9 %); type: functional
# HCT-116 [24] = test: Cell cycle arrest in human HCT116 cells assessed as accumulation at S phase at 20 uM after 24 hrs by FACS analysis (reference value: 8.5 %); type: functional
# HCT-116 [25] = test: Cell cycle arrest in human HCT116 cells assessed as increase of phosphorylated histone H3 at Ser10 level at 20 uM after 24 hrs using propidium iodide staining by flow cytometry (reference value: 1.4 %); type: functional
# HCT-116 [26] = test: Induction of apoptosis in human HCT116 cells at 20 uM after 24 hrs using FITC-TUNEL staining by flow cytometry; type: functional; summary of the method: as §2
# HCT-116 [27] = test: Induction of apoptosis in human HCT116 cells at 20 uM after 48 hrs using FITC-TUNEL staining by flow cytometry (reference value: 7.3 %); type: functional; summary of the method: as §2
# [28] = Antiproliferative activity against human CCD-1059SK cells at 200 uM after 72 hrs by cell counting kit analysis; type: cell-based; summary of the method: as §1
# Tubulin (Sus scrofa) = Tubulin (Sus scrofa) (UniProt P02554+P02550); test: Inhibition of purified porcine brain tubulin polymerization at 20 uM after 100 mins by fluorescence assay
# Summary of the method: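 Porcine brain tubulin 2.0 mg/mL in General Tubulin Buffer with Tubulin Glycerol Buffer, GTP and DAPI. Added to compound prewarmed at 37 °C (final 2.0% DMSO, which is also the vehicle control). DAPI fluorescence (ex 340, em 460 nm) read kinetically over 100 min. Four independent experiments.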
# Chain of Tubulin (Sus scrofa) (P02550 whole entry, looked up): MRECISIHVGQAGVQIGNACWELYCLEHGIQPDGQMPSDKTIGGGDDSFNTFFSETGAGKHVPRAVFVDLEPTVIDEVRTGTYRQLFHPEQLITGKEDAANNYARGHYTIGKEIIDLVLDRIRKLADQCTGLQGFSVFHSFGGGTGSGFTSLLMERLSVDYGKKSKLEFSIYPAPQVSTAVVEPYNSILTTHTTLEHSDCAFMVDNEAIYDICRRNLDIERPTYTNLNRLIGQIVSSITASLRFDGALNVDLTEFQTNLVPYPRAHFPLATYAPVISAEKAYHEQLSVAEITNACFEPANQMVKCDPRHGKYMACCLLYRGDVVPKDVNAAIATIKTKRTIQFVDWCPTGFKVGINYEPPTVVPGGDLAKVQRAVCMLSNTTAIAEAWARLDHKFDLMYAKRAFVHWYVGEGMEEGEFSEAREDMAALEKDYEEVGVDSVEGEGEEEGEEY
# Chain of Tubulin (Sus scrofa) (P02554 whole entry, looked up): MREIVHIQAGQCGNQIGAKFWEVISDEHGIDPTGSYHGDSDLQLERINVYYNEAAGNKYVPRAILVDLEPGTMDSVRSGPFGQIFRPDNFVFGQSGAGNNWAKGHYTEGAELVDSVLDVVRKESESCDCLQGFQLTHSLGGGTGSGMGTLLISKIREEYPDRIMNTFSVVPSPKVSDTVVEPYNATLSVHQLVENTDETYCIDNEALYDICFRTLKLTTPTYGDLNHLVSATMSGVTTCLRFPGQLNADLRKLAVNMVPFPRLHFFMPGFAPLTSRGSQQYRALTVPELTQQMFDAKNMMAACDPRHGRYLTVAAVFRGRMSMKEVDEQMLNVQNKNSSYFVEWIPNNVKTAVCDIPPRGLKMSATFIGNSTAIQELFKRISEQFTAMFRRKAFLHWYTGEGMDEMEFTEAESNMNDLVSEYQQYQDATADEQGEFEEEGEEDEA
Compound,IC50 (MDA-MB-231) [µM],IC50 (SK-BR-3) [µM],IC50 (SW-620) [µM],IC50 (SW480) [µM],IC50 (MCF7) [µM],IC50 (HCT-116 [1]) [µM],also measured
CC[C@]1(O)C[C@H]2CN(CCc3c([nH]c4ccccc34)[C@@](C(=O)OC)(c3cc4c(cc3OC)N(C=O)[C@H]3[C@@](O)(C(=O)OC)[C@H](OC(C)=O)[C@]5(CC)C=CCN6CC[C@]43[C@@H]65)C2)C1 [VINCRISTINE],,,,,,,Activity (HCT-116 [2]): 31.6%; Activity (HCT-116 [3]): 12.5%; Activity (HCT-116 [4]): 23%; Activity (HCT-116 [5]): 35.9%; Activity (HCT-116 [6]): 4%; Activity (HCT-116 [7]): 25.3%; Activity (HCT-116 [8]): Active; inhibition (Tubulin (Homo sapiens) [9]): Active; Activity (HCT-116 [10]): 28.6%
O=C(Nc1ccccc1)c1ccccc1 [N-PHENYLBENZAMIDE],> 100,> 100,> 100,> 100,> 100,> 100,
CC(=O)O[C@H]1C(=O)[C@@]2(C)[C@H]([C@H](OC(=O)c3ccccc3)[C@]3(O)C[C@H](OC(=O)[C@H](O)[C@@H](NC(=O)c4ccccc4)c4ccccc4)C(C)=C1C3(C)C)[C@]1(OC(C)=O)CO[C@@H]1C[C@@H]2O,,,,,,,inhibition (Tubulin (Homo sapiens) [9]): inactive
O=C(Nc1ccccc1)c1ccc(CCl)cc1,0.8,0.7,0.8,0.9,54.3,1.2,
CCc1ccc(C(=O)Nc2ccccc2)cc1,> 100,> 100,> 100,> 100,> 100,> 100,
O=C(Nc1ccccc1)c1ccc(CO)cc1,> 100,9.8,> 100,> 100,> 100,24.8,

# The next lines start with results.
IC50 (MDA-MB-231) [µM],IC50 (SK-BR-3) [µM],IC50 (SW-620) [µM],IC50 (SW480) [µM],IC50 (MCF7) [µM],IC50 (HCT-116 [1]) [µM],Compound,also measured
> 100,> 100,> 100,> 100,> 100,> 100,O=C(Nc1ccccc1NC(=O)c1ccc(CO[N+](=O)[O-])cc1)c1ccc(CO[N+](=O)[O-])cc1,
8.4,8.2,8.4,13.3,> 100,19.3,O=C(Nc1ccccc1)c1cccc(CO[N+](=O)[O-])c1,
30,18.5,25.8,22.2,> 100,47.6,O=C(Nc1ccccc1OC(=O)c1cccc(CO[N+](=O)[O-])c1)c1cccc(CO[N+](=O)[O-])c1,
0.8,0.6,0.8,6.9,58.1,0.6,O=C(Nc1ccccc1OC(=O)c1ccc(CCl)cc1)c1ccc(CCl)cc1,
14.4,30.5,15.1,19.1,> 100,68,CC(=O)Oc1ccccc1C(=O)Oc1ccc(CO[N+](=O)[O-])cc1,Activity (HCT-116 [11]): inactive; Activity (HCT-116 [12]): 15.3%; Activity (HCT-116 [13]): 1.7%; Activity (HCT-116 [14]): 4%; Activity (HCT-116 [15]): 12%; Activity (HCT-116 [16]): 3.6%; Activity (HCT-116 [17]): 18.8%; Activity (HCT-116 [18]): 53.7%
6.7,6.3,7.6,8.4,> 100,6.2,O=C(Nc1cccc(OC(=O)c2ccc(CO[N+](=O)[O-])cc2)c1)c1ccc(CO[N+](=O)[O-])cc1,
0.8,0.7,0.8,0.8,> 100,0.6,O=C(Nc1ccccc1)c1ccc(CO[N+](=O)[O-])cc1,Activity (HCT-116 [11]): Active; Activity (Mus musculus): Non-toxic; T/C (HCT-116 [19]): 55%; Activity (HCT-116 [20]): 30.4%; inhibition (Tubulin (Homo sapiens) [21]): Active; Activity (HCT-116 [22]): 10.4%; Activity (HCT-116 [23]): 51.8%; Activity (HCT-116 [24]): 7.4%; Activity (HCT-116 [25]): 46.2%; Activity (HCT-116 [26]): 4%; Activity (HCT-116 [27]): 24.2%; Activity [28]: Non-toxic; inhibition (Tubulin (Sus scrofa)): Active
47.7,50.1,16.9,80.7,> 100,17.9,O=C(Oc1ccccc1)c1ccc(CO[N+](=O)[O-])cc1,
1.4,0.7,0.8,3.8,> 100,0.7,O=C(Nc1ccccc1OC(=O)c1ccc(CO[N+](=O)[O-])cc1)c1ccc(CO[N+](=O)[O-])cc1,Activity (HCT-116 [11]): Active; Activity (HCT-116 [20]): 52.4%; inhibition (Tubulin (Homo sapiens) [21]): Active; Activity (HCT-116 [22]): 11%; Activity (HCT-116 [23]): 29.3%; Activity (HCT-116 [24]): 7.3%; Activity (HCT-116 [25]): 26.4%; Activity (HCT-116 [26]): 4%; Activity (HCT-116 [27]): 36.4%; Activity [28]: Non-toxic; inhibition (Tubulin (Sus scrofa)): Active
